Screens from PubChem.
LMPTP block: LMPTP (human) inhibition; 360,000 tested, 0.22% active; AID 651560; recombinant LMPTP-A, OMFP fluorogenic substrate, fluorescence intensity; inhibition, % at 20 µM;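 active = compounds that cut the enzyme signal by at least half of the control window in the single-dose screen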;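 note: plate controls were DMSO wells with enzyme plus substrate for no effect and substrate without enzyme for full effect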
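Assay system: LMPTP-A enzyme. Input: 0.625 nM LMPTP-A final. Probe or stimulus: 400 µM OMFP. Compound dosing: single 20 µM dose. Schedule: 50 min dark incubation at room temperature. Detection: fluorescence intensity of OMFP turnover product. Read-out: percent inhibition versus substrate-only and uninhibited controls. Benchmarks: no-enzyme low control, uninhibited high control.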
DNMT1 inh: blocks human DNA methyltransferase DNMT1; DNMT1 molecular beacon, Hinp1I cleavage, fluorescence; P26358; inhibition (reported as % activation of signal), % at 10 µM; 360,000 tested, 0.83% active; in the data active = inhibition above about 50%
Scp1 inh: Scp-1 (human) phosphatase inhibition. Recombinant Scp1, phosphopeptide, malachite green phosphate absorbance. inhibition, % at 20 µM. 340,000 tested, 0.88% active. AID 493091;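 active = inhibition above about 50% at 20 µM, limit read from the data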;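 note: plate controls were DMSO wells with enzyme for no effect and wells lacking enzyme for full effect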
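Test system: SCP-1 phosphatase catalytic domain, residues 76-261; measured by: colorimetric phosphate reagent with accelerator and stabiliser, absorbance at 630 nm; timing: enzyme reaction 45 min at room temperature, colour 5 min, stabilisation 30 min; also added: Phosphorylated 17-residue peptide substrate; compound dosing: one concentration, 20 µM, with 1.0% DMSO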
SUMO1-SIM PPI: alters human SUMO1 binding to SIM partners | inhibition, % at 20 µM | 360,000 tested, 0.33% active | SUMO1 binding to a labelled peptide, TR-FRET, 1 h | AID 602429 | P63165; in the data active = inhibition above about 37%
STEP inh: inhibitors of human striatal-enriched phosphatase STEP; recombinant STEP, OMFP fluorogenic substrate, fluorescence; P54829; inhibition, % at 20 µM; 360,000 tested, 0.25% active;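 active = inhibition at 20 µM, scaled per plate between control wells, above about 37%, limit read from the data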;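 note: 0% = DMSO with enzyme and substrate and 100% = substrate only without enzyme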
Target sequence (P54829 whole entry, looked up): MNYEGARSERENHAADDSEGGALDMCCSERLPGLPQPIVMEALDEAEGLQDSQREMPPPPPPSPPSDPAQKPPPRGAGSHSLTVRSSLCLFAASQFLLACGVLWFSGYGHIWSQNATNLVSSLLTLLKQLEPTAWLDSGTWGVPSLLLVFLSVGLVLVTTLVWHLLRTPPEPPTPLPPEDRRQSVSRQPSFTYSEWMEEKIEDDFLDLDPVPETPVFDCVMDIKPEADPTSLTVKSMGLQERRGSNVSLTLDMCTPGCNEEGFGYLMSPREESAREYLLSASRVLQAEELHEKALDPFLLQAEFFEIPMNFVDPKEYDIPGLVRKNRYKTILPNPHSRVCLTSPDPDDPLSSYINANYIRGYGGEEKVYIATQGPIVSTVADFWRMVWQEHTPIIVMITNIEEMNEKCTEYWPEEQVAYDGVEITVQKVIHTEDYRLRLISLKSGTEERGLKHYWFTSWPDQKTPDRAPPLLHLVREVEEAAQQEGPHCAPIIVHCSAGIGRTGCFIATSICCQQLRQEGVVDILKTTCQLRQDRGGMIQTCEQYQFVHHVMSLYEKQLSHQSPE
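material = STEP tyrosine phosphatase | reagent = fluorogenic phosphatase substrate OMFP at 25 µM final | doses = single compound dose of 20 µM, 1% DMSO final | schedule = 20 min reaction, room temperature, in the dark | measured by = fluorescence, 480/540 nm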
Scp-1 conf: confirmation of human Scp-1 phosphatase inhibitors. inhibition, % at 20 µM. shares compounds with Scp1 inh. 2,500 tested, 61% active. AID 540281. recombinant SCP-1 catalytic domain, phosphate release, malachite green absorbance;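 note: plate controls were DMSO with enzyme for no effect and buffer wells lacking enzyme for full effect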
MG interference: counter-screen for Scp-1 inhibitors: colorimetric interference. apparent inhibition (interference), % at 20 µM. shares compounds with Scp1 inh. AID 540313. 2,500 tested, under 10 active. Colorimetric interference counterscreen, malachite green absorbance 630 nm;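 note: compounds added after enzyme reaction finished so only phosphate colour detection is probed; plate controls were DMSO wells with completed Scp-1 reaction for no effect and substrate wells lacking enzyme for full effect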
Scp-1 Tm shift: binds human Scp-1, shifting its melting temperature. shares compounds with Scp1 inh. Recombinant SCP1, Sypro Orange thermal shift Tm. thermal shift relative to vanadate control, % at 40 µM. 1,500 tested, 25% active;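 active = substances whose mean melting-temperature shift, as a percentage of the reference inhibitor's shift, reaches about 5.3%, limit read from the data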;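 note: 0% = Tm of DMSO wells and 100% = Tm with sodium orthovanadate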
* hit, by the source's call; nt = no result shown. This is a sample that favours compounds with a hit; in the whole collection about 1.7% have one here.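 Rule for the calls, unless noted: active = inhibition of at least 30% at 20 µM; inactive = the rest.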

SMILES	LMPTP block	DNMT1 inh	Scp1 inh	SUMO1-SIM PPI	STEP inh	Scp-1 conf	MG interference	Scp-1 Tm shift
N=C1C(c2nc(-c3cccc([N+](=O)[O-])c3)cs2)=C(O)CN1NC(=O)c1ccco1	48	-3	68*	-7	10	-9	-15	nt
COc1ccc(OC)c(S(=O)(=O)N2CCC(C(=O)NCC3CCCO3)CC2)c1 (stereo unspecified)	-2	3	92*	11	-2	-12	-9	nt
CC(C)C[C@H]1CN([C@@H](Cc2ccc(O)cc2)CN2CCCC2CN2C(=S)NC[C@@H]2Cc2ccccc2)C(=S)N1CC1CCCCC1 (stereo partly specified)	2	nt	nt	-1	nt	nt	nt	nt
Cc1nc(C(F)(F)F)ccc1C(=O)N1CCC1(C)C(=O)NS(=O)(=O)c1ccc(C(C)(C)C)cc1 (stereo unspecified)	-1	1	nt	3	-1	nt	nt	nt
Cc1ccc(S(=O)(=O)c2cc(Nc3ccccc3)ccc2O)cc1	2	-23	-6	-7	-1	nt	nt	nt
CCN1C(=O)C(=O)N(CC(=O)N(C)CC(=O)Nc2ccccc2Cl)C1=O	-1	0	-1	-2	-1	-5	-11	nt
O=C(O)C(=Cc1ccccc1[N+](=O)[O-])c1ccc2c(c1)OCO2	-2	-1	nt	-22	2	nt	nt	nt
Cc1cc(-c2nn(-c3ccccc3)cc2/C=C2\SC(N)=NC2=O)ccc1OC(C)C	1	-18	-2	-7	0	nt	nt	nt
O=c1c2cc(-c3ccccc3)sc2nc2n1N=C(c1ccccc1)CS2	42	19	108*	29	6	59*	-25	1
Cc1ccc(CCCOC(=O)C[N+]2(C)CCOCC2)cc1	0	2	38	2	-4	nt	nt	nt
COc1ccc(C(CNS(=O)(=O)c2ccc(NC(C)=O)c(OC)c2)N2CCCCC2)cc1 (stereo unspecified)	0	4	50*	-6	0	-16	-18	nt
Nn1c(SCC(=O)Nc2ccc3c(c2)OCCO3)nnc1C(F)(F)F	-4	2	100*	0	0	10	0	nt
COc1ccc(CNC(=O)CCCn2c(=S)[nH]c3cc4c(cc3c2=O)OCO4)cc1	0	2	-5	-29	8	nt	nt	nt
O=C1c2ccccc2C(=O)N1c1nc2nccc(-c3ccccc3)n2n1	-1	4	101*	-2	24	21	-20	nt
Cc1ccc(NC(=O)c2cccc(C(=O)Nc3ccc(C)cc3C(=O)O)c2)c(C(=O)O)c1	-2	0	57*	17	6	54*	-11	1
CCCc1ccc(C(=O)NNC(=O)c2ccc(Cl)cc2)cc1	25	12	94*	3	4	74*	-15	-3
CCCc1ccc2oc(C(=O)N3CCC(COC)C3)c(C)c2c1 (stereo unspecified)	1	-2	69*	-2	2	3	-3	nt
CSc1ccccc1NC(=O)CSCc1ccccc1Br	3	-7	-4	3	2	nt	nt	nt
CC(=O)COc1coc(CN2CCN(c3ccc(F)cc3)CC2)cc1=O	0	-1	51*	3	-3	-6	-8	nt
O=C(COC(=O)c1c[nH]c2ccccc12)Nc1ccc(F)cc1	1	-3	-3	0	-3	nt	nt	nt
Cc1ccc(NC(=O)CN(C)C(=O)c2ccc(S(=O)(=O)N(C)c3ccccc3)cc2)cc1	0	-1	54*	-3	-3	22	-13	nt
COc1ccc(CC(=O)NNC(=O)COc2ccc3ccccc3c2)cc1	16	41	57*	-1	2	52*	-14	-17
O=C(O)c1ccc([N+](=O)[O-])c2c1C(=O)c1ccccc1C2=O	-1	4	0	-14	-1	nt	nt	nt
CCOC(=O)/C(CCC[N+](C)(CC)CC)=N\O	-1	5	99*	-1	0	-8	-14	nt
O=C(NCCCO)c1cc([N+](=O)[O-])cc2c1C=Cc1ccccc1O2	-2	-7	98*	-27	-1	-3	-7	nt
